Data on 33 compounds can be found in ChEMBL document CHEMBL2040752, “Synthesis and effects of some novel tetrahydronaphthalene derivatives on proliferation and nitric oxide production in lipopolysaccharide activated Raw 264.7 macrophages” (Eur J Med Chem, 2011).

The source made the active and inactive calls. The rule behind the calls is not given here.

In data set [1] the test system is RAW264.7. Kind of data set: Inhibition of nitrite level in LPS-induced mouse RAW264.7 cells at 5 uM by Griess assay relative to LPS treated control. The class given is functional. In short, it runs like this: (§1)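 RAW 264.7 cells (4 ×10⁴ per well) pre-incubated with compound for 1 h, then stimulated with LPS ([…]) for 20 h. Supernatant mixed 1:1 with Griess reagent (1% sulfanilamide, 0.1% naphthylethylenediamine dihydrochloride, 2% phosphoric acid) for 10 min at room temperature, read at 550 nm against a NaNO₂ standard curve. Nitrite in the LPS-only group is set as 100%; % inhibition given as mean ± value.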
Background: Griess reagent forms a coloured azo dye with nitrite.

The subject of data set [2] is RAW264.7. Kind of data set: Inhibition of nitrite level in LPS-induced mouse RAW264.7 cells at 50 uM by Griess assay relative to LPS treated control. The class given is functional. In short, it runs like this: as §1
The test system of data set [3] is RAW264.7. Kind of data set: Cytotoxicity against mouse RAW264.7 cells at 50 uM by MTT assay. Format: cell-based. Conditions: raw264.7, 50 µM. The essentials: (§2)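 RAW 264.7 macrophages (4 ×10⁴ per well) pretreated with compound for 1 h, then held with or without LPS ([…]) for 20 h. After the supernatant was removed for nitrite assay, cells got 0.5 mg/mL MTT for 1 h at 37 °C. Formazan was dissolved in DMSO for at least 2 h in the dark and read at 550 nm; data are absorbance, mean ± S.D.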

Data set [4] concerns RAW264.7. In words: Cytotoxicity against mouse RAW264.7 cells at 5 uM by MTT assay. The class given is cell-based. Conditions: raw264.7, 5 µM. In short, it runs like this: as §2
In general terms: Tetrazolium assays rely on reduction of a dye to a coloured formazan, in cell work by metabolically active cells.

Usually inhibition stands for the percentage by which the read-out fell short of the control. For `CC1(C)CCC(C)(C)c2cc(C(=O)NCc3ccc(F)cc3F)ccc21`, the inhibition result in the data set on RAW264.7 [1] was “inactive”. In the data set with RAW264.7 [2], this compound returned an inhibition at 50 µM of 7.7%. Besides, the Activity entry in the data set on RAW264.7 [3] is “Toxic”.
In the data set with RAW264.7 [1], `CC1(C)CCC(C)(C)c2cc(C(=O)NC3CC(C)(C)N([O])C(C)(C)C3)ccc21` gave an inhibition at 5 µM of 18.2%. Besides, 50 µM produced 59.2% inhibition with RAW264.7 [2]. For the same compound, the Activity entry in the data set with RAW264.7 [3] was “Toxic”.
Consider `CC1(C)CCC(C)(C)c2cc(C(=O)NN3CCCCC3)ccc21`, for which, in the data set with RAW264.7 [1], the inhibition entry is “inactive”. The inhibition at 50 µM with RAW264.7 [2] was 10.5%. Also, the Activity result in the data set with RAW264.7 [3] is listed as “Toxic”.
As to `CC1(C)CCC(C)(C)c2cc(C(=O)NCc3ccc(Cl)cc3Cl)ccc21`, in the data set with RAW264.7 [1], the inhibition entry is “inactive”. This compound returned an inhibition at 50 µM in the data set on RAW264.7 [2] of 6.6%.
With `Cc1cc2c(cc1NC(=O)/C=C/c1ccccc1)C(C)(C)CCC2(C)C`, the inhibition result in the data set with RAW264.7 [1] and in the data set with RAW264.7 [2] was “inactive” each time. Moreover, the Activity entry with RAW264.7 [3] is given as “Toxic”.
For `O=C(O)/C=C/c1ccc(O)c(O)c1` [CAFFEIC ACID], the inhibition at 5 µM in the data set on RAW264.7 [1] is 23.2%. The compound further displayed an inhibition at 50 µM in the data set with RAW264.7 [2] of 44.2%. Besides, the Activity result in the data set on RAW264.7 [4] and in the data set on RAW264.7 [3] was “Non-toxic” in each case.
In the data set with RAW264.7 [1], `Cc1cc2c(cc1NC(=O)CCCC[C@@H]1CCSS1)C(C)(C)CCC2(C)C` gave an inhibition at 5 µM of 28.5%. Moreover, in the data set with RAW264.7 [2], 50 µM produced 22.8% inhibition.
In the case of `CC1(C)CCC(C)(C)c2cc(C(=O)Nc3cc[nH]c(=O)n3)ccc21`, in the data set with RAW264.7 [1], the inhibition at 5 µM is 11.5%. In the data set with RAW264.7 [2], this compound yielded an inhibition at 50 µM of 21.1%. For the same compound, the Activity result in the data set on RAW264.7 [3] is reported as “Toxic”.
Regarding `O=C(O)CCCCC1CCSS1` (stereo not drawn) [LIPOIC ACID, ALPHA], 5 µM produced 25.2% inhibition in the data set on RAW264.7 [1]. Moreover, at 50 µM the inhibition in the data set on RAW264.7 [2] was 46%. The Activity result in the data set with RAW264.7 [4] and with RAW264.7 [3] was “Non-toxic” throughout.
Regarding `COc1cc(/C=C/C(=O)Nc2cc3c(cc2C)C(C)(C)CCC3(C)C)ccc1O`, the inhibition at 5 µM in the data set on RAW264.7 [1] is 17.8%. In the data set with RAW264.7 [2], this compound displayed an inhibition at 50 µM of 48%. In the data set with RAW264.7 [3], the Activity entry is “Toxic”.
For `Cc1cc2c(cc1NC(=O)/C=C/c1ccc(O)c(O)c1)C(C)(C)CCC2(C)C`, in that order: 23.3%, 46.2% and “Toxic”.
In the case of `Cc1cc2c(cc1NC(=O)c1ccc3c(c1)C(C)(C)CCC3(C)C)C(C)(C)CCC2(C)C`, the inhibition entry in the data set on RAW264.7 [1] and in the data set with RAW264.7 [2] was “inactive” throughout. The Activity entry in the data set with RAW264.7 [4] and in the data set with RAW264.7 [3] was “Toxic” throughout.
`CC1(C)CCC(C)(C)c2cc(C(=O)NN3CCCCCC3)ccc21` came in with an inhibition at 5 µM in the data set with RAW264.7 [1] of 25.7%. The inhibition at 50 µM in the data set on RAW264.7 [2] amounted to 43.6%. For the same compound, the Activity result in the data set on RAW264.7 [3] is given as “Toxic”.
As for `CCOC(=O)N1CCC(NC(=O)c2ccc3c(c2)C(C)(C)CCC3(C)C)CC1`, the inhibition result with RAW264.7 [1] was “inactive”. Also, at 50 µM the inhibition with RAW264.7 [2] was 30%.
Consider `Cc1cc2c(cc1NC(=O)C1(C)CCc3c(C)c(O)c(C)c(C)c3O1)C(C)(C)CCC2(C)C` (stereo not drawn), for which, in the data set on RAW264.7 [1], the inhibition result was “inactive”. In the data set with RAW264.7 [2], this compound gave an inhibition at 50 µM of 10.5%. Besides, the Activity result with RAW264.7 [3] is “Toxic”.
For `CC1(C)CCC(C)(C)c2cc(C(=O)Nc3nccs3)ccc21`, in that order: “inactive”, 33.5% and “Toxic”.
`Cc1c(C)c2c(c(C)c1O)CCC(C)(C(=O)O)O2` (stereo not drawn) [TROLOX] came in with an inhibition at 5 µM in the data set with RAW264.7 [1] of 33.4%. The inhibition at 50 µM with RAW264.7 [2] was determined as 39.3%. The Activity result in the data set on RAW264.7 [4] and with RAW264.7 [3] was “Non-toxic” throughout.
`COc1ccc(/C=C/C(=O)Nc2cc3c(cc2C)C(C)(C)CCC3(C)C)cc1OC`: testing at 5 µM in the data set on RAW264.7 [1] gave an inhibition of 24.1%. Also, at 50 µM the inhibition in the data set on RAW264.7 [2] was 32.8%. In addition, the Activity entry in the data set with RAW264.7 [4] and with RAW264.7 [3] was “Non-toxic” each time.
As for `CC1(C)CCC(C)(C)c2cc(C(=O)NCc3ccccc3)ccc21`, in the data set with RAW264.7 [1], the inhibition result was “inactive”. In the data set on RAW264.7 [2], this compound gave an inhibition at 50 µM of 15.9%.
Take `COc1ccc(CCCC(=O)Nc2cc3c(cc2C)C(C)(C)CCC3(C)C)cc1OC`: the inhibition result with RAW264.7 [1] and with RAW264.7 [2] was “inactive” each time. Also, the Activity entry in the data set with RAW264.7 [3] was “Toxic”.
`Cc1cc2c(cc1NC(=O)CCCc1ccccc1)C(C)(C)CCC2(C)C`: the inhibition entry with RAW264.7 [1] and in the data set on RAW264.7 [2] was “inactive” throughout. Moreover, the Activity entry with RAW264.7 [3] is reported as “Toxic”.
With `CC(=O)Oc1c(C)c(C)c2c(c1C)CCC(C)(C(=O)Nc1cc3c(cc1C)C(C)(C)CCC3(C)C)O2` (stereo not drawn), the inhibition at 5 µM in the data set with RAW264.7 [1] was determined as 15.8%. For the same compound, in the data set with RAW264.7 [2], the inhibition at 50 µM was 4.4%.
In turn, `CC1(C)CCC(C)(C)c2cc(C(=O)Nc3cccc4ccccc34)ccc21` registered an inhibition at 5 µM in the data set on RAW264.7 [1] of 10.5%. In the data set with RAW264.7 [2], this compound came in with an inhibition at 50 µM of 5.7%.
Turning to `COc1cc(/C=C/C(=O)O)ccc1O` [FERULATE], in the data set on RAW264.7 [1], 5 µM produced 24.8% inhibition. In the data set on RAW264.7 [2], this compound registered an inhibition at 50 µM of 39.1%. In addition, the Activity result in the data set on RAW264.7 [4] and in the data set with RAW264.7 [3] was “Non-toxic” in each case.
In the data set with RAW264.7 [1], `CC1(C)CC(NC(=O)c2ccc3c(c2)C(C)(C)CCC3(C)C)CC(C)(C)N1` came in with an inhibition at 5 µM of 19.1%. This compound gave an inhibition at 50 µM with RAW264.7 [2] of 42.9%. For the same compound, the Activity result with RAW264.7 [4] and in the data set on RAW264.7 [3] was “Non-toxic” each time.
For the compound `CC1(C)CC(N)CC(C)(C)N1[O]` [TEMPAMINE], the inhibition at 5 µM in the data set with RAW264.7 [1] was 26.9%. For the same compound, 50 µM produced 45.6% inhibition in the data set on RAW264.7 [2]. Also, the Activity entry with RAW264.7 [4] and in the data set with RAW264.7 [3] was “Non-toxic” throughout.
Consider `CC1(C)CCC(C)(C)c2cc(C(=O)NN3CCOCC3)ccc21`, for which, in the data set with RAW264.7 [1], the inhibition at 5 µM amounted to 5.8%. In the data set on RAW264.7 [2], this compound displayed an inhibition at 50 µM of 34.3%. In addition, the Activity result in the data set with RAW264.7 [3] was “Toxic”.
As to `CC1(C)CCC(C)(C)c2cc(C(=O)NC3CCN(Cc4ccccc4)CC3)ccc21`, 5 µM produced 21% inhibition in the data set with RAW264.7 [1]. The compound also registered an inhibition at 50 µM with RAW264.7 [2] of 22.5%. Besides, the Activity entry with RAW264.7 [4] and in the data set with RAW264.7 [3] was “Non-toxic” in each case.
In the data set with RAW264.7 [1], `CC1=C(/C=C/C(C)=C/C=C/C(C)=C/C(=O)O)C(C)(C)CCC1` [TRETINOIN] returned an inhibition at 5 µM of 57.2%. The same compound had an inhibition at 50 µM with RAW264.7 [2] of 66%. The Activity result in the data set with RAW264.7 [4] and in the data set with RAW264.7 [3] was “Non-toxic” throughout.
Compound `CC1(C)CCC(C)(C)c2cc(C(=O)Nc3nc4ccccc4[nH]3)ccc21` yielded an inhibition at 5 µM in the data set with RAW264.7 [1] of 15.6%. The compound further had an inhibition at 50 µM in the data set with RAW264.7 [2] of 45.7%. In addition, the Activity result in the data set with RAW264.7 [4] and in the data set on RAW264.7 [3] was “Non-toxic” throughout.
With `CC1(C)CCC(C)(C)c2cc(C(=O)NC3CC3)ccc21`, the inhibition at 5 µM with RAW264.7 [1] turned out to be 20.5%. Besides, testing at 50 µM with RAW264.7 [2] gave an inhibition of 38.2%. Besides, in the data set with RAW264.7 [3], the Activity entry is listed as “Toxic”.
Turning to `CC1(C)CCC(C)(C)c2cc(C(=O)Nc3ncccn3)ccc21`, the inhibition result in the data set on RAW264.7 [1] is “inactive”. Moreover, in the data set with RAW264.7 [2], the inhibition at 50 µM came out at 18.6%.
In turn, `CC1(C)CCC(C)(C)c2cc(C(=O)NCCN3CCOCC3)ccc21` showed an inhibition at 5 µM with RAW264.7 [1] of 14.3%. Besides, testing at 50 µM with RAW264.7 [2] gave an inhibition of 40.1%. In addition, the Activity result with RAW264.7 [3] is “Toxic”.
